# Source: ChEMBL document CHEMBL1135581, “Novel selective PDE4 inhibitors. 3. In vivo antiinflammatory activity of a new series of N-substituted cis-tetra- and cis-hexahydrophthalazinones” (J Med Chem, 2002)
# What was measured:
# Phosphodiesterase 4 = Phosphodiesterase 4 (Homo sapiens, UniProt P27815+Q08499+Q07343+Q08493); test: Inhibitory concentration against phosphodiesterase 4 (PDE4) in cytosol of human neutrophils; type: protein assay
# Mus musculus [1] = test: Percent inhibition of arachidonic acid (AA) […], induced mouse ear edema after pretreatment at a concentration of 30 umol/kg (po); type: functional
# Procedure, shortened: (§1)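 Female NMRI mice, 25–32 g, n = 8 per group. Compound in water (pH 6.5–7) given by gavage at 30 μmol/kg, 1 h before 3 mg arachidonic acid in 10 μL acetone applied to the right ear.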
# Mus musculus [2] = test: Percent inhibition of arachidonic acid induced mouse ear edema after 1 hr pretreatment with 30 uM/kg peroral dose; type: functional; procedure, shortened: as §1
# [3] = Inhibition of LPS-stimulated tumor necrosis factor-alpha release by human whole blood; type: functional
# Procedure, shortened: (§2)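 Heparinized venous human whole blood (8 U/mL) from healthy volunteers, preincubated 15 min at 37 °C with compound (0.001–10 μM final, 0.1% DMSO). Then stimulated with LPS (1 μg/mL final) for 4 h at 37 °C. Plasma TNFα measured by nonisotopic immunoassay. IC30 from concentration–inhibition curves by nonlinear regression. Means of two independent determinations in triplicate.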
# [4] = Inhibition of N-formyl-methionyl-leucyl-phenylalanine (fMLP)-stimulated production of reactive oxygen species (ROS) in human PMNL by 35% of control; type: functional
# Procedure, shortened: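 PMNL isolated from citrated human blood (dextran sedimentation, ficoll, hypotonic lysis), 1.25 × 10^7 cells/mL. Buffer: HEPES saline with Mg/Ca, glucose, BSA, 10 μM luminol, 4 μM microperoxidase. […] IC35 by nonlinear regression. Two independent determinations in triplicate.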
# [5] = Inhibition of LPS-stimulated Tumor necrosis factor alpha release by human whole blood; type: functional; procedure, shortened: as §2
SMILES,Log IC50 (Phosphodiesterase 4),inhibition in vivo at 30 µmol/kg (Mus musculus [1]) [%],other results
COc1ccc(C2=NN(C)C(=O)C3CCCCC23)cc1OC (centres undefined),-6.8,,
COc1ccc(C2=NN(Cc3cccc(C(=O)O)c3)C(=O)C3CCCCC23)cc1OC (centres undefined),-7.9,18,
COc1ccc(C2=NN(Cc3cccc(O)c3)C(=O)C3CCCCC23)cc1OC (centres undefined),-8,,
COc1ccc(C2=NN(C/C=C/c3ccccc3)C(=O)C3CCCCC23)cc1OC (centres undefined),-7.8,,
COc1ccc(C2=NN(CCCCCC(=O)[O-])C(=O)C3CCCCC23)cc1OC.[Na+] (centres undefined),-7.5,18,
COc1ccc(C2=NN(CCCCCCCC(=O)O)C(=O)C3CCCCC23)cc1OC (centres undefined),-7.6,,Inhibition (Mus musculus [2]): 13%
COc1ccc(C2=NN(C(C)(C)C)C(=O)C3CCCCC23)cc1OC (centres undefined),-7.9,,
COc1ccc(C2=NN(C3CCCCC3)C(=O)C3CC=CCC23)cc1OC (centres undefined),-9.2,13,
COc1ccc(C2=NN(C3CCCCCC3)C(=O)C3CC=CCC23)cc1OC (centres undefined),,59,pIC30 [3]: 7.05; pIC35 [4]: 6.82
COc1ccc(C2=NN(C3CCSCC3)C(=O)C3CC=CCC23)cc1OC (centres undefined),-8.9,,
COc1ccc(C2=NN(C3C4CC5CC(C4)CC3C5)C(=O)C3CC=CCC23)cc1OC (centres undefined),-9.4,51,pIC30 [3]: 7.22; pIC35 [4]: 6.3
COc1ccc(C2=NN(C3CCOCC3)C(=O)C3CC=CCC23)cc1OC (centres undefined),-8.9,2,
COc1ccc(C2=NN(C3CCCCCC3)C(=O)C3CC=CCC23)c2c1OC1(CCCC1)C2 (centres undefined),,49,
COc1ccc(C2=NN(CCN(C)C)C(=O)C3CCCCC23)cc1OC (centres undefined),-6.5,,
COc1ccc(C2=NN(CC#N)C(=O)C3CCCCC23)cc1OC (centres undefined),-7.2,,
COc1ccccc1CN1N=C(c2ccc(OC)c(OC)c2)C2CCCCC2C1=O (centres undefined),-7.7,,
COc1ccc(C2=NN(CC3CC3)C(=O)C3CC=CCC23)cc1OC (centres undefined),-8.1,15,
COc1ccc(C2=NN(CCO)C(=O)C3CCCCC23)cc1OC (centres undefined),-6.8,,
COc1ccc(C2=NN(Cc3ccccc3O)C(=O)C3CCCCC23)cc1OC (centres undefined),-8.1,,

SMILES,Log IC50 (Phosphodiesterase 4),inhibition in vivo at 30 µmol/kg (Mus musculus [1]) [%],other results
COc1ccc(C2=NN(C3CCCCCCC3)C(=O)C3CC=CCC23)cc1OC (centres undefined),-9.3,30,
COc1ccc(C2=NN(C3CCCCCC3)C(=O)C3CCCCC23)c2c1OC1(CCCC1)C2 (centres undefined),-9.2,29,
CCN1N=C(c2ccc(OC)c(OC)c2)C2CCCCC2C1=O (centres undefined),-7.4,,
COc1ccc(C2=NN(C(C)C)C(=O)C3CCCCC23)cc1OC (centres undefined),-8.6,14,
COc1ccc(C2=NN(CCCCCCN(C)C)C(=O)C3CCCCC23)cc1OC (centres undefined),-7,,
C#CCN1N=C(c2ccc(OC)c(OC)c2)C2CCCCC2C1=O (centres undefined),-7.4,,
COc1ccc(C2=NN(C3CCCC3)C(=O)C3CC=CCC23)cc1OC (centres undefined),-9.3,19,
COc1ccc(C2=NN(Cc3ccc(C(=O)O)cc3)C(=O)C3CCCCC23)cc1OC (centres undefined),-7.3,27,
COc1ccc(C2=NN(CCCOc3ccccc3)C(=O)C3CCCCC23)cc1OC (centres undefined),-7.9,,
COc1ccc(C2=NN(c3ccccc3)C(=O)C3CCCCC23)cc1OC (centres undefined),-7.6,,
CCCN1N=C(c2ccc(OC)c(OC)c2)C2CCCCC2C1=O (centres undefined),-7.8,,
COc1ccc(C2=NN(Cc3ccncc3)C(=O)C3CCCCC23)cc1OC (centres undefined),-7.8,29,
COc1ccc(CN2N=C(c3ccc(OC)c(OC)c3)C3CCCCC3C2=O)cc1 (centres undefined),-8.2,13,
COc1ccc(C2=NN(CCCCn3ccnc3)C(=O)C3CCCCC23)cc1OC (centres undefined),-8,39,
COc1ccc(C2=NN(C3CCCCCC3)C(=O)C3CC=CCC23)c2c1OC(C)(C)C2 (centres undefined),,54,pIC30 [3]: 7.05
COc1ccc(C2=NN(CC(=O)c3ccccc3)C(=O)C3CCCCC23)cc1OC (centres undefined),-8,,
COc1ccc(C2=NN(CC(=O)O)C(=O)C3CCCCC23)cc1OC (centres undefined),-5.7,,
COc1ccc(C2=NN(Cc3ccc(O)cc3)C(=O)C3CCCCC23)cc1OC (centres undefined),-8,,
COc1ccc(C2=NN(C3Cc4ccccc4C3)C(=O)C3CC=CCC23)cc1OC (centres undefined),-9.1,,

SMILES,Log IC50 (Phosphodiesterase 4),inhibition in vivo at 30 µmol/kg (Mus musculus [1]) [%],other results
COc1ccc(C2=NN(CCCCCCN)C(=O)C3CCCCC23)cc1OC (centres undefined),-7.1,,
COc1cc(CN2N=C(c3ccc(OC)c(OC)c3)C3CCCCC3C2=O)cc(OC)c1 (centres undefined),-7.6,,
COc1ccc(C2=NN(C3CCCC3)C(=O)C3CCCCC23)cc1OC (centres undefined),-8.4,,
COc1ccc(C2=NN(C3CCCCCC3)C(=O)C3CCCCC23)cc1OC (centres undefined),-8.6,18,pIC30 [5]: 7.3
CCOC(=O)CN1N=C(c2ccc(OC)c(OC)c2)C2CCCCC2C1=O (centres undefined),-7.2,,
COc1ccc(C2=NN(CCCO)C(=O)C3CCCCC23)cc1OC (centres undefined),-7.5,,
COc1ccc(C2=NN(CCn3ccnc3)C(=O)C3CCCCC23)cc1OC (centres undefined),-6.3,,
COc1ccc(C2=NN(C(C)C)C(=O)C3CC=CCC23)cc1OC (centres undefined),-8.9,15,
C=CCN1N=C(c2ccc(OC)c(OC)c2)C2CCCCC2C1=O (centres undefined),-7.6,,
COc1ccc(C2=NN(CCCCN(C)C)C(=O)C3CCCCC23)cc1OC (centres undefined),-7,,
COc1cccc(CN2N=C(c3ccc(OC)c(OC)c3)C3CCCCC3C2=O)c1 (centres undefined),-8.5,8,
COc1ccc(C2=NN(CCc3ccccc3)C(=O)C3CCCCC23)cc1OC (centres undefined),-7.6,,
COc1ccc(C2=NN(Cc3ccccn3)C(=O)C3CCCCC23)cc1OC (centres undefined),-7.6,,
COC(=O)c1ccc(CN2N=C(c3ccc(OC)c(OC)c3)C3CCCCC3C2=O)cc1 (centres undefined),-7.9,,
COc1ccc(C2=NN(Cc3cccnc3)C(=O)C3CCCCC23)cc1OC (centres undefined),-7.6,,
COc1ccc([C@@H]2CNC(=O)C2)cc1OC1CCCC1 [(-)-ROLIPRAM],,,Inhibition (Mus musculus [2]): 55%
COc1ccc([C@H](Cc2ccncc2)c2ccccc2)cc1OC1CCCC1 [CDP840],,48,pIC30 [3]: 4.82; pIC35 [4]: 7.2
COc1ccc([C@]2(C#N)CC[C@@H](C(=O)O)CC2)cc1OC1CCCC1 [CILOMILAST],,33,pIC30 [3]: 4.89; pIC35 [4]: 7.04
